Measurements from ChEMBL document CHEMBL3271971, “Antineoplastic and biochemical properties of arylsulfonylhydrazones of 2-formylpyridine N-oxide” (J Med Chem, 1976).

Tests used:
Mus musculus = assay: Toxicity in CD-1 mouse allografted with mouse S180A cells assessed as change in body weight at maximum effective dose administered qd for 6 days (reference value: 23.2%); type: organism-based; conditions: 144 h
[1] = Antineoplastic activity against mouse S180A cells allografted in CD-1 mouse assessed as average survival at maximum effective dose administered qd for 6 days relative to control; type: functional
Outline: (§1)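 Sarcoma 180 ascites cells were transplanted from a donor mouse bearing a 7-day tumour. Each agent was tested at 10–60 mg/kg/day, once daily for six consecutive days, starting 24 h after transplantation, in groups of 5–10 mice. Pooled untreated controls totalled 40 mice. Mice surviving beyond 50 days were counted as 50-day survivors, and body-weight change over therapy served as the toxicity index.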

[2] = Antineoplastic activity against mouse S180A cells allografted in CD-1 mouse assessed as average survival at maximum effective dose administered qd for 6 days (reference value: 12.5 +/- 0.3 days); type: functional; outline: as §1
[3] = Antineoplastic activity against mouse S180A cells allografted in CD-1 mouse assessed as mouse survival at maximum effective dose administered qd for 6 days measured for 50 days relative to control; type: functional; outline: as §1
[4] = Antineoplastic activity against mouse S180A cells allografted in CD-1 mouse assessed as maximum dose required for increase in mouse survival administered qd for 6 days; type: functional

Row | Structure (SMILES) | Activity (Mus musculus) | T/C [1] | Survival [2] | Survival [3] | Activity [4]
1 | O=S(=O)(N/N=C/c1cccc[n+]1[O-])c1ccccc1 | -5.2% | 339% | 42.4 days | 40% | 40 mg/kg
2 | Cc1ccc(S(=O)(=O)N/N=C/c2ccc[n+]([O-])c2)cc1 | 0% | 109% | 13.6 days | 0% | 60 mg/kg
3 | Cc1ccc(S(=O)(=O)N/N=C/c2cc[n+]([O-])cc2)cc1 | 17.7% | 123% | 15.4 days | 0% | 60 mg/kg
4 | CS(=O)(=O)N/N=C/c1cccc[n+]1[O-] | 20% | 123% | 15.4 days | 0% | 60 mg/kg
5 | O=S(=O)(Cc1ccccc1)N/N=C/c1cccc[n+]1[O-] | -0.3% | 282% | 35.2 days | 40% | 40 mg/kg
6 | Cc1ccc(C(=O)N/N=C/c2cccc[n+]2[O-])cc1 | 10.2% | 90% | 11.2 days | 0% | 60 mg/kg
7 | Cc1ccc(S(=O)(=O)N/N=C/c2ccccn2)cc1 | 20.1% | 123% | 15.4 days | 0% | 10 mg/kg
8 | Cc1ccc(S(=O)(=O)N/N=C/c2cccnc2)cc1 | 12.6% | 106% | 13.2 days | 0% | 60 mg/kg
9 | O=S(=O)(Cc1ccccc1)N/N=C/c1ccncc1 | -3.3% | 169% | 21.2 days | 0% | 60 mg/kg
10 | CS(=O)(=O)N/N=C/c1ccncc1 | 18.6% | 107% | 13.4 days | 0% | 20 mg/kg
11 | Cc1ccc(C(=O)N/N=C/c2ccccn2)cc1 | 17.4% | 94% | 11.8 days | 0% | 60 mg/kg
12 | Cc1ccc(S(=O)(=O)N/N=C/c2ccccc2[N+](=O)[O-])cc1 | 2.1% | 105% | 13.2 days | 0% | 60 mg/kg
13 | O=S(=O)(N/N=C/c1ccc2ccccc2[n+]1[O-])c1ccccc1 | 2.6% | 109% | 13.6 days | 0% | 20 mg/kg
14 | O=S(=O)(N/N=C/c1c2ccccc2cc[n+]1[O-])c1ccccc1 | 1.6% | 107% | 13.4 days | 0% | 10 mg/kg
15 | Cc1ccc(S(=O)(=O)N/N=C/c2ccncc2)cc1 | -0.9% | 226% | 28.2 days | 10% | 60 mg/kg
16 | Cc1ccc(S(=O)(=O)N/N=C/c2ccccc2)cc1 | 15.1% | 115% | 14.4 days | 0% | 20 mg/kg
